V-ATPase pH = regulators of yeast V-ATPase proton pumping, primary screen, pHLuorin cytosolic pH fluorescence; response, % at 10 µM; S. cerevisiae; AID 504577, 2011; hit rate 0.37% among 350,000; in the data active means response mostly above about 7.3%, no sharp cut-off; inactive means mostly below about 5.4%; further: actives read high
Cl transport mod = KCC2 cotransporter modulators, thallium flux, primary screen, cell-based, HEK293 KCC2, FluoZin-2 fluorescence, MLSMR; B-score of Tl+ flux slope (higher = more flux/activation; lower = inhibition) at 10 µM; hit rate 2.2% among 190,000; KCC2 cells, thallium flux FluoZin-2 fluorescence;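 active means thallium flux slope and its plate-corrected score both differing from the plate sample mean at a set confidence after two filtering rounds, in either direction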;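 further: slope of fluorescence scaled to starting intensity during 10 to 20 s after thallium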
ABCB6 inh MLPCN = ABCB6 transporter inhibitors, primary screen, K562-ABCB6 cells, flow cytometry, MLPCN library | ATP-binding cassette sub-family B member 6 (Homo sapiens), Q9NP58 | K562-ABCB6 porphyrin accumulation, 1 h; active compounds read low | fluorescence ratio to DMSO, % at 10 µM | hit rate 0.19% among 360,000 | AID 602162, 2011;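 active means fluorescence ratio to DMSO below 75%, the collection mean minus 3 SD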;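 further: signal is porphyrin accumulated inside mitochondria; lower ratio means ABCB6 inhibition with less porphyrin fluorescence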
Target sequence (Q9NP58 whole entry, looked up): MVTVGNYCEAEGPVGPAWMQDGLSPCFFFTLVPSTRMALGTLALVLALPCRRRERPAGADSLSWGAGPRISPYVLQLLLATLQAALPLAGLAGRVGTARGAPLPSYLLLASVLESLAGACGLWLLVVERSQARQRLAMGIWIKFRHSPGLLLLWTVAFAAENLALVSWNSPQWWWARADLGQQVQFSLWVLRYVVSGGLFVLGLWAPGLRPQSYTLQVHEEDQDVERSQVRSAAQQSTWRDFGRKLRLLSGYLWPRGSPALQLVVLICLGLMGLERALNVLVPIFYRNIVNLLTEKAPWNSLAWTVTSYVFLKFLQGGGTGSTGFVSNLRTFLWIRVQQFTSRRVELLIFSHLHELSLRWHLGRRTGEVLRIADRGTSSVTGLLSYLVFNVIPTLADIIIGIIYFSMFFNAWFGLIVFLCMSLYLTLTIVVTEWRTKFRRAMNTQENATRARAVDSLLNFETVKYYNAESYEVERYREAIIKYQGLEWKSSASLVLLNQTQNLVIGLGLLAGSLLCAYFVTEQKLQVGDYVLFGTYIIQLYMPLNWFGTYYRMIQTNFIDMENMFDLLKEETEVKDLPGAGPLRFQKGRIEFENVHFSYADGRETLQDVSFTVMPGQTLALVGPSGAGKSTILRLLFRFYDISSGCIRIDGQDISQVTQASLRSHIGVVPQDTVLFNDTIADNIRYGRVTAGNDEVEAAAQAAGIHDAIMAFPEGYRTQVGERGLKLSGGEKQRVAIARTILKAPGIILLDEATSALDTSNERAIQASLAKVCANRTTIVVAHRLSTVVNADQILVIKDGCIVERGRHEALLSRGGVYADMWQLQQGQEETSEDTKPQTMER
p-CIP stab down = p/CIP-EGFP fusion destabilizers, primary screen, fluorescence, F442A cells | Q05BA5 | 16 h | decrease of EGFP signal, % at 10 µM | hit rate 0.01% among 290,000;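 active means EGFP signal decrease of at least 30% at 10 µM or well 3 SD below plate mean, unless failing retest; inactive means the rest, including hits failing retest or dose response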
Dynein transport = inhibitors of GR-EGFP nuclear translocation, primary screen, dynein cargo transport inhibitor project, imaging, high-content, 3617.4 mouse cells; hit rate 0.47% among 220,000; test concentration mostly 20 µM; stimulated with dexamethasone, 1 µM; active compounds read low; z-score, hits read low;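 active means plate z-score of nuclear minus cytoplasmic receptor signal below a set negative limit, without overly bright fluorescence or cell loss, cut at about -3.5 in these data, passing the limit was not always enough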;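 further: z-score of nuclear minus cytoplasmic ring GR-EGFP intensity difference per well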
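Also added – dexamethasone, 1.0 µM final · Buffer or medium – tet-free, stripped-serum medium · Schedule – induction 48 h, compound 1 h, agonist 30 min · Detection – formaldehyde fixation, Hoechst nuclear stain, 10x automated fluorescence imaging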
ABCB6 inh CP1 = ABCB6 transporter inhibitors, confirmation, K562-ABCB6 cells, flow cytometry, cherry pick 1; shares compounds with ABCB6 inh MLPCN; K562-ABCB6 porphyrin accumulation, 1 h; active compounds read low; ratio response (% of DMSO), % at 10 µM; 700 tested, under 10 active;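 active means repeat-averaged ratio response below 75% of DMSO, the collection mean minus 3 SD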;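 further: median porphyrin fluorescence at 575 nm with 488 nm excitation from mitochondria; lower ratio means less porphyrin signal so ABCB6 inhibition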
Each line names hits and unclear results; the compound was inactive in the other large screens (follow-up assays come after a bar, where shown). Shown is part of a subset that was picked to be rich in hits.

N#CCN=C(c1ccccc1)c1ccccc1	none (no result: Cl transport mod, p-CIP stab down, Dynein transport)
CC1CC(C)CN(C(=O)CCc2nnc3ccc(N4CCCCC4)nn23)C1 (stereo not given)	none (no result: Cl transport mod, Dynein transport) | ABCB6 inh CP1 inactive
COc1ccc(N(C(=O)C(C)C)S(=O)(=O)c2ccc(Cl)cc2)cc1	ABCB6 inh MLPCN 48.0 | ABCB6 inh CP1 inactive
CCn1c(=O)n(CC)c2cc(N3CCCC3)c(NC(=O)c3ccccc3C)cc21	ABCB6 inh MLPCN 64.0 (no result: Cl transport mod, Dynein transport) | ABCB6 inh CP1 inactive
Cc1ccc(CC2CC(=O)N(CCc3ccc4c(c3)OCO4)C2=O)cc1 (stereo not given)	ABCB6 inh MLPCN 74.0 (no result: Cl transport mod) | ABCB6 inh CP1 inactive
CCc1ccc(C(O)c2ncc(-c3ccccc3OC)[nH]2)cc1 (stereo not given)	ABCB6 inh MLPCN 73.0 (no result: V-ATPase pH, Cl transport mod, p-CIP stab down, Dynein transport) | ABCB6 inh CP1 inactive
Cc1cc2c(C)nc(Cc3ccccc3)nc2o1	ABCB6 inh MLPCN 9.0 | ABCB6 inh CP1 inactive
COc1ccc(CC(=O)Nc2c3c(nn2-c2ccccc2C)CS(=O)C3)cc1 (stereo not given)	ABCB6 inh MLPCN 59.0 | ABCB6 inh CP1 inactive
COC(=O)c1nn(-c2ccc(OC)cc2)c(=O)cc1O	none
Cc1ccc(NC(=O)Cn2nc(C)cc2C)cc1	none
CCC(O)c1cnc(OCc2ccccc2)nc1OCc1ccccc1 (stereo not given)	none (no result: Cl transport mod, p-CIP stab down, Dynein transport)
Cc1cccc(C)c1OC1(c2ccccc2)OC(=O)c2ccccc21 (stereo not given)	none
COc1ccc(C(=O)Nc2ccc(S(=O)(=O)Nc3nccc(C)n3)cc2)cc1	none (no result: Cl transport mod, Dynein transport)
CCOC(=O)C1CCN(S(=O)(=O)c2cc(Cl)c(C)cc2OC)CC1	none | ABCB6 inh CP1 inactive
Clc1ccc(CNc2nc(N3CCOCC3)nc(N3CCOCC3)n2)cc1	ABCB6 inh MLPCN 11.0 (no result: Cl transport mod) | ABCB6 inh CP1 inactive
CCOC(=O)C1CCN(C(=O)CCc2nnc3ccc(N4CCC(C)CC4)nn23)CC1	none (no result: Cl transport mod, Dynein transport) | ABCB6 inh CP1 inactive
Cn1c(CNC(=O)c2ccc3c(c2)OCO3)nnc1SCC(=O)Nc1ccc(F)cc1	none (no result: Cl transport mod, Dynein transport)
O=C(Nc1cccc(Cl)c1)NC1CCN(C2CCCCC2)C1 (stereo not given)	ABCB6 inh MLPCN 47.0 (no result: Cl transport mod, Dynein transport) | ABCB6 inh CP1 inactive
OCCC1CN(Cc2cccc3nonc23)CCN1Cc1ccsc1 (stereo not given)	none
O=C(NC(c1ccc(-c2ccccc2)cc1)c1cnccn1)C1CCN(Cc2cccs2)CC1 (stereo not given)	none (no result: V-ATPase pH, Cl transport mod, p-CIP stab down, Dynein transport)
O=C(NN(Cc1ccccc1)Cc1ccccc1)c1ccccc1	none (no result: Cl transport mod, p-CIP stab down, Dynein transport)
O=C(CSc1ccc2ccccc2c1Br)Nc1cccc(S(=O)(=O)NC2=NCCCCC2)c1	ABCB6 inh MLPCN 67.0 | ABCB6 inh CP1 inactive
O=C(NCc1ccc2c(c1)OCO2)c1ccc(Cl)c(S(=O)(=O)N2CCOCC2)c1	ABCB6 inh MLPCN 53.0 (no result: Cl transport mod) | ABCB6 inh CP1 inactive
CN(CC(=O)Nc1ccccc1C(F)(F)F)C(=O)CSCc1ccccc1	none (no result: Cl transport mod, p-CIP stab down, Dynein transport)
COc1ccc(C)cc1S(=O)(=O)N(C)CC(=O)NCc1ccncc1	none (no result: Cl transport mod, Dynein transport)
COc1ccc(-c2cnn3c(N)c(S(=O)(=O)C(C)(C)C)cnc23)cc1	ABCB6 inh MLPCN 68.0 | ABCB6 inh CP1 inactive
CCOC(=O)CNC(=O)CCc1nnc2ccc(N3CCC(C)CC3)nn12	none (no result: Cl transport mod, Dynein transport) | ABCB6 inh CP1 inactive
CC(C)Oc1ccc(S(=O)(=O)N2CCOCC2)cc1NC(=O)C(C)Oc1ccc(F)cc1 (stereo not given)	none (no result: Cl transport mod, p-CIP stab down, Dynein transport)
COc1cc(OC)c(C(=O)OC(C)C(=O)NCc2ccc3c(c2)OCO3)cc1OC (stereo not given)	none (no result: Cl transport mod, p-CIP stab down, Dynein transport)
COc1cccc(-c2nnc(-c3ccco3)o2)c1	ABCB6 inh MLPCN 67.0 | ABCB6 inh CP1 inactive
CC1CCN(c2ccc3nnc(CCC(=O)NCCCOC(C)C)n3n2)CC1	none (no result: Cl transport mod, Dynein transport) | ABCB6 inh CP1 inactive
CC(=O)Nc1ccc(OC(=O)c2c(-c3ccccc3Cl)noc2C)cc1	ABCB6 inh MLPCN 70.0 | ABCB6 inh CP1 inactive
CC(C)(C)c1cc(NC(=O)COC(=O)c2ccc3c(=O)n4c(nc3c2)CCC4)n(-c2ccccc2)n1	ABCB6 inh MLPCN 69.0 (no result: Cl transport mod) | ABCB6 inh CP1 inactive
CCOC(=O)C1CCN(S(=O)(=O)c2ccc(NC(=O)OC)cc2)CC1	none | ABCB6 inh CP1 inactive
OC(c1ccc(F)cc1)c1nc(/C=C/c2ccccc2)cs1 (stereo not given)	ABCB6 inh MLPCN 61.0 (no result: V-ATPase pH, Cl transport mod, p-CIP stab down, Dynein transport) | ABCB6 inh CP1 inactive
S=c1[nH]nc(-c2ccccc2)n1Cc1ccccc1	none
Cc1ccc(C(=O)NC(=S)Nc2ccc(N3CCN(C(=O)c4ccco4)CC3)cc2)cc1	none (no result: Cl transport mod, Dynein transport)
CCOC(=O)C1CCN(S(=O)(=O)c2ccc(C(=O)OC)cc2)CC1	none (no result: Cl transport mod) | ABCB6 inh CP1 inactive
CC1(C(=O)N2CCN(C(=O)c3ccco3)CC2)CCN1Cc1ccccc1OC(F)F (stereo not given)	ABCB6 inh MLPCN 70.0 (no result: V-ATPase pH, Cl transport mod, p-CIP stab down, Dynein transport) | ABCB6 inh CP1 inactive
O=C(/C=C/c1ccc(O)c([N+](=O)[O-])c1)c1ccc2ccccc2c1	none (no result: Cl transport mod, Dynein transport)
CCCNC(=O)CCc1nnc2ccc(N3CCC(C)CC3)nn12	none (no result: Cl transport mod, Dynein transport) | ABCB6 inh CP1 inactive
O=C(CCc1nnc(-c2ccc3c(c2)OCO3)o1)NC(c1ccccn1)C(F)(F)F (stereo not given)	none
CCOC(=O)CCCNC(=O)COC(=O)c1cccc(F)c1	none
Cn1c(Sc2ccc([N+](=O)[O-])cc2C(F)(F)F)nnc1-c1ccccc1	none
CCOC(=O)C1CCN(S(=O)(=O)c2ccc(Br)c(OCC)c2)CC1	none | ABCB6 inh CP1 inactive
CCN1CCN(C(=O)N(c2ccccc2)c2ccccc2)CC1	none (no result: Cl transport mod, Dynein transport)
COc1cccc(N2[C@@H](CC(C)=O)c3ccc(/C=C/C(C)=O)cc3S2(=O)=O)c1	none (no result: Cl transport mod, p-CIP stab down, Dynein transport)
